Measured values published in ChEMBL document CHEMBL1140079, “Discovery of orally bioavailable cathepsin S inhibitors for the reversal of neuropathic pain” (J Med Chem, 2008).
pIC50: −log10 of the molar value.

Assays:
[1] = target: Cathepsin S (Homo sapiens, UniProt P25774); assay: Inhibition of human recombinant cathepsin S by fluorescence assay
Procedure, shortened: (§1)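 Recombinant human enzymes in a fluorescence assay; substrate Z-Phe-Arg-MCA for cathepsins K and L, Z-Leu-Leu-Arg-MCA for cathepsin S. Means of two experiments, each run in duplicate; individual points within a 2-fold range of each other.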

[2] = target: T1, Cathepsin K (Homo sapiens, UniProt P43235); assay: Inhibition of human recombinant cathepsin K by fluorescence assay; procedure, shortened: as §1
T1 sequence (P43235 whole entry): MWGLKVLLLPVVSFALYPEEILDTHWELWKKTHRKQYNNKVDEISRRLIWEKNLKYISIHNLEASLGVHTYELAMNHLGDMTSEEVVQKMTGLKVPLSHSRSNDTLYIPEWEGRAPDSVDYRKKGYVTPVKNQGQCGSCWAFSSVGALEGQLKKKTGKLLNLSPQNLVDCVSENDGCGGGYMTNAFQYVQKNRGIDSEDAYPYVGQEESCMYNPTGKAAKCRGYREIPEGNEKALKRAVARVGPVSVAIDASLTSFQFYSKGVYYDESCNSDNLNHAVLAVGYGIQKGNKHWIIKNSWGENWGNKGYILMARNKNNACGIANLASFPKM

[3] = target: Procathepsin L (Homo sapiens, UniProt P07711); assay: Inhibition of human recombinant cathepsin L by fluorescence assay; procedure, shortened: as §1
Chain of Procathepsin L (Homo sapiens, UniProt P07711) (P07711 whole entry): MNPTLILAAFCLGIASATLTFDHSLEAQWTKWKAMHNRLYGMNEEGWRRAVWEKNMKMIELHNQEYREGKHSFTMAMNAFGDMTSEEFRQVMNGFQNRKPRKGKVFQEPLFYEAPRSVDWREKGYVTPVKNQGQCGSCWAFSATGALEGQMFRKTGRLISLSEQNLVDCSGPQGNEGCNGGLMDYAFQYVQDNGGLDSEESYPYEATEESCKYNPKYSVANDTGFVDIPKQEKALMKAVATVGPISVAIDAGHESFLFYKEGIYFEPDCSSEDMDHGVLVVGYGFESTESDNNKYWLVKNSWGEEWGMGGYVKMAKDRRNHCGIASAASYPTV

[4] = target: Cathepsin S (Mus musculus) (UniProt O70370); assay: Inhibition of cathepsin S-mediated proteolytic cleavage of MHC2 associated invariant chain in mouse splenocytes assessed as induction of accumulation of lip10; assay type: cell-based
[5] = Plasma clearance in Sprague-Dawley rat at 1 mg/kg, iv and 3 mg/kg, po by LC/MS analysis; assay type: ADME, organism-based
Procedure, shortened: (§2)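 Male Sprague-Dawley rats dosed orally at 3 mg/kg as a suspension and intravenously at 1 mg/kg as a bolus. Plasma levels quantified by LC/MS. Oral AUC and Cmax dose-normalized to 1 mg/kg. Means ± SD of three individual experiments.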

[6] = Terminal elimination half life in Sprague-Dawley rat at 1 mg/kg, iv by LC/MS analysis; assay type: ADME, organism-based; parameters: dose 1 mg/kg, route intravenous; conditions: in vivo; procedure, shortened: as §2
[7] = Bioavailability in Sprague-Dawley rat at 1 mg/kg, iv and 3 mg/kg, po by LC/MS analysis; assay type: ADME, organism-based; conditions: in vivo; procedure, shortened: as §2
[8] = Cmax in Sprague-Dawley rat at 3 mg/kg, po by LC/MS analysis; assay type: ADME, organism-based; parameters: dose 3 mg/kg, route oral; conditions: in vivo; procedure, shortened: as §2
[9] = Volume of distribution in Sprague-Dawley rat at 1 mg/kg, iv and 3 mg/kg, po by LC/MS analysis; assay type: ADME, organism-based; conditions: in vivo; procedure, shortened: as §2
[10] = Inhibition of rat cathepsin S glycine 137 mutant by fluorescence assay
Procedure, shortened: (§3)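 Recombinant rat cathepsins K, L, S (137Gly and 137Cys forms) and mouse cathepsin S in a fluorescence assay. Substrates: Z-Phe-Arg-MCA for K and L, Z-Leu-Leu-Arg-MCA for S. IC50 reported as means ± SD of three experiments.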

[11] = Inhibition of rat cathepsin S cysteine 137 mutant by fluorescence assay; procedure, shortened: as §3
[12] = target: T2, Cathepsin K (Rattus norvegicus, UniProt O35186); assay: Inhibition of rat cathepsin K by fluorescence assay; procedure, shortened: as §3
T2 sequence (O35186 whole entry): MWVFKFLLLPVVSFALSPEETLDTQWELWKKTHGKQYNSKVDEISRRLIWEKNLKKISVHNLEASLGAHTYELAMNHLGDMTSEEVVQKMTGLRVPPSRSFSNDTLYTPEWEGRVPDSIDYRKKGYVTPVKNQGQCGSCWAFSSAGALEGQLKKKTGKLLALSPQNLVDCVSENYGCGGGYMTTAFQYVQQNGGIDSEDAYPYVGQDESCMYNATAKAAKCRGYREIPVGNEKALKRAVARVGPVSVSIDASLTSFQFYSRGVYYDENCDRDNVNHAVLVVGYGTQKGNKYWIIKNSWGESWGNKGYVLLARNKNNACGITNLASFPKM

[13] = target: T3, Procathepsin L (Rattus norvegicus, UniProt P07154); assay: Inhibition of rat cathepsin L by fluorescence assay; procedure, shortened: as §3
T3 sequence (P07154 whole entry): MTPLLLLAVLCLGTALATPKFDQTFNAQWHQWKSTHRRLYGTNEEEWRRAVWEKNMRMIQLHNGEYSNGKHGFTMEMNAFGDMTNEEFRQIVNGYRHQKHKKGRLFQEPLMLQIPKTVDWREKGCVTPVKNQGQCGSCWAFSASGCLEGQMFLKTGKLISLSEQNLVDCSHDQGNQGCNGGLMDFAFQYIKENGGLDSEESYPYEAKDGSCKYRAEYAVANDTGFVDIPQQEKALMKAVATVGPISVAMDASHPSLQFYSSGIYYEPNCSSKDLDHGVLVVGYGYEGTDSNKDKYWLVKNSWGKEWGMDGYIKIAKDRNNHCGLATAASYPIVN

[14] = target: Cathepsin S (Mus musculus, UniProt O70370); assay: Inhibition of mouse cathepsin S by fluorescence assay; procedure, shortened: as §3
[15] = species on record: Rattus norvegicus; assay: Selectivity for rat cathepsin S glycine 137 mutant over rat cathepsin K
Procedure, shortened: (§4)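 Recombinant rat cathepsins in a fluorescence assay with MCA substrates: Z-Leu-Leu-Arg-MCA for cathepsin S (137Gly form), Z-Phe-Arg-MCA for K and L, and Z-Arg-Arg-MCA for B. IC50 values were taken as means ± SD of three experiments, and selectivity was compared from the IC50 values against the S enzyme and each other cathepsin.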

[16] = species on record: Rattus norvegicus; assay: Selectivity for rat cathepsin S glycine 137 mutant over rat cathepsin L; procedure, shortened: as §4
[17] = species on record: Rattus norvegicus; assay: Selectivity for rat cathepsin S glycine 137 mutant over rat cathepsin B; procedure, shortened: as §4
[18] = test system: Rattus norvegicus; assay: Reversal of neuropathic mechanical hyperalgesia in Wistar rat sciatic nerve ligation model assessed as paw withdrawal threshold at 30 mg/kg, po administered twice daily for 5 days after 3 hrs; assay type: functional
Procedure, shortened: (§5)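 Partial sciatic nerve ligation in Wistar rats genotyped as 137Gly cathepsin S, with established mechanical hyperalgesia. Oral dosing in 0.5% methylcellulose/water; repeat regimen twice daily for 5 days, paw withdrawal thresholds 3 h post-dose. 6 animals/group; % reversal of hyperalgesia, mean ± SEM; ANOVA with Tukey's HSD versus vehicle.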

[19] = target: T4, Cytochrome P450 1A2 (Homo sapiens, UniProt P05177); assay: Inhibition of CYP1A2 at 10 uM; assay type: ADME
T4 sequence (P05177 whole entry): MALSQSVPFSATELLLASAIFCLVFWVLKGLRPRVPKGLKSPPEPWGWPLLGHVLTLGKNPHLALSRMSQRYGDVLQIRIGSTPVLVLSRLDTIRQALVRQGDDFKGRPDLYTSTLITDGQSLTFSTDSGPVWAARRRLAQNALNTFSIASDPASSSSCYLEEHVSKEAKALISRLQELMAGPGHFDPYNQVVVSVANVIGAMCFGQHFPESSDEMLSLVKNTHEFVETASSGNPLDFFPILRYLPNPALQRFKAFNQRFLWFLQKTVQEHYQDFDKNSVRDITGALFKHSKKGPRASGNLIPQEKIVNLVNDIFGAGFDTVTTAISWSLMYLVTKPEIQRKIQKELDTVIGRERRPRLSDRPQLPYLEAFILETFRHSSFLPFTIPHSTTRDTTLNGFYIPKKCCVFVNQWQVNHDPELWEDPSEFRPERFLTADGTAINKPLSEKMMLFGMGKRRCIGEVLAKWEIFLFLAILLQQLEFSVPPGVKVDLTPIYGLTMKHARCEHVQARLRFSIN
Procedure, shortened: (§6)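 Tested against a panel of cytochrome P450 enzymes at a maximum concentration of 10 µM.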

[20] = target: Cytochrome P450 2C9 (Homo sapiens, UniProt P11712); assay: Inhibition of CYP2C9 at 10 uM; assay type: ADME; procedure, shortened: as §6
Chain of Cytochrome P450 2C9 (P11712 whole entry): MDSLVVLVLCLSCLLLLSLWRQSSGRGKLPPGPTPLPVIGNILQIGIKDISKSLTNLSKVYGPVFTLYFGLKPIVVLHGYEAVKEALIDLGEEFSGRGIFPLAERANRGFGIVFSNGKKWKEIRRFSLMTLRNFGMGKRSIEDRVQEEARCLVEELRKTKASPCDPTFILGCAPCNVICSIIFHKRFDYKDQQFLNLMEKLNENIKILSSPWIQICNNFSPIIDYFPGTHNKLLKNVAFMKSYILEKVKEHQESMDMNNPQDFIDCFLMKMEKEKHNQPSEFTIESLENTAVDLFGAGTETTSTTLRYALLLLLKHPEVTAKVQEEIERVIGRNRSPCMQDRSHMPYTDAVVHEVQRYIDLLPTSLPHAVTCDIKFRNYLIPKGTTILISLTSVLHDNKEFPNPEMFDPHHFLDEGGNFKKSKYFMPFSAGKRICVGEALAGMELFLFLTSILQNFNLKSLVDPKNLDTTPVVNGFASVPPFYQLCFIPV

[21] = target: Cytochrome P450 2C19 (Homo sapiens, UniProt P33261); assay: Inhibition of CYP2C19 at 10 uM; assay type: ADME; procedure, shortened: as §6
Chain of Cytochrome P450 2C19 (P33261 whole entry): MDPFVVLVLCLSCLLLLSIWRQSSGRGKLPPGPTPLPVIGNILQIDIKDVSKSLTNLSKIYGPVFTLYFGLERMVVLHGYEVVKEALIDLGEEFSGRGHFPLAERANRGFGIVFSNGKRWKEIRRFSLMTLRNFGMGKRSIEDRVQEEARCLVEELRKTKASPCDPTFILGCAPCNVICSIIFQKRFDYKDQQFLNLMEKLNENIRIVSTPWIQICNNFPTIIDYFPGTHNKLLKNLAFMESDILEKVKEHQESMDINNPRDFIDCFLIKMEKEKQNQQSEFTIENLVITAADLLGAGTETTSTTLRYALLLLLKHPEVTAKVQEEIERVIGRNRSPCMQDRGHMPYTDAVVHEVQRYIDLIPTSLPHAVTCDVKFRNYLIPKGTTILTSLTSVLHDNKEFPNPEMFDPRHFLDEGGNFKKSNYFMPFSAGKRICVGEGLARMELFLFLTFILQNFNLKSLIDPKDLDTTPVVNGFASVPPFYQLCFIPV

[22] = target: Cytochrome P450 2D6 (Homo sapiens, UniProt P10635); assay: Inhibition of CYP2D6 at 10 uM; assay type: ADME; procedure, shortened: as §6
Chain of Cytochrome P450 2D6 (P10635 whole entry): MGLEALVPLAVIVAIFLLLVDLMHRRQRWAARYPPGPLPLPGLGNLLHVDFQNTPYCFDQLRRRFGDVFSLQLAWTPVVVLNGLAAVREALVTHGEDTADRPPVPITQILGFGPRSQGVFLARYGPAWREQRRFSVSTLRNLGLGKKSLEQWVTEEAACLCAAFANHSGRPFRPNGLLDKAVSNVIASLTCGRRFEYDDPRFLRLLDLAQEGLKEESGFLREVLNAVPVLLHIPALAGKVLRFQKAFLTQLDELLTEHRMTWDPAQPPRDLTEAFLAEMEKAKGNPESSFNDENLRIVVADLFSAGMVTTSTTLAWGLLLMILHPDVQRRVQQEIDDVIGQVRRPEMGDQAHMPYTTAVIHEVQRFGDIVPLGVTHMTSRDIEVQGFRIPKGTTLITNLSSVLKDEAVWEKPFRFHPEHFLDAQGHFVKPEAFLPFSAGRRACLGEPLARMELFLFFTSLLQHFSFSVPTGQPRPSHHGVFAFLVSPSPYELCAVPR

[23] = target: Cytochrome P450 3A4 (Homo sapiens, UniProt P08684); assay: Inhibition of CYP3A4 at 10 uM; assay type: ADME; procedure, shortened: as §6
Chain of Cytochrome P450 3A4 (P08684 whole entry): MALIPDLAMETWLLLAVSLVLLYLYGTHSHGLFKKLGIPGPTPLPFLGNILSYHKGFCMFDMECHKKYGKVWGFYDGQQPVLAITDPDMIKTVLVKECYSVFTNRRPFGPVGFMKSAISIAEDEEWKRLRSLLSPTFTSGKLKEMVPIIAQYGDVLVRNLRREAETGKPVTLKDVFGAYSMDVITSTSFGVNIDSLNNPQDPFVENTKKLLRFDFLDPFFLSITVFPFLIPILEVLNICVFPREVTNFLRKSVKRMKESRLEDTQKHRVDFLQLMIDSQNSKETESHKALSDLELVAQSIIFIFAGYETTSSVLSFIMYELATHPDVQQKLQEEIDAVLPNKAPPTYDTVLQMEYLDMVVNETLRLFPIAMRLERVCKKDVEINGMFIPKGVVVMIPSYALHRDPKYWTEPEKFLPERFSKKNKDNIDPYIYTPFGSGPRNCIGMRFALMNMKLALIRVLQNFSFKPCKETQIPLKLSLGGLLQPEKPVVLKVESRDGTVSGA

[24] = Genotoxicity in liver S9 fraction by Ames test; assay type: toxicity, subcellular
Procedure, shortened: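 Standard Ames test run with liver S9 enzyme.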

[25] = test system: Rattus norvegicus; assay: Reversal of neuropathic mechanical hyperalgesia in Wistar rat sciatic nerve ligation model with cathepsin S glycine 137 mutation at 100 mg/kg, po; assay type: functional; procedure, shortened: as §5

Chain of Cathepsin S (Homo sapiens, UniProt P25774) (P25774 whole entry): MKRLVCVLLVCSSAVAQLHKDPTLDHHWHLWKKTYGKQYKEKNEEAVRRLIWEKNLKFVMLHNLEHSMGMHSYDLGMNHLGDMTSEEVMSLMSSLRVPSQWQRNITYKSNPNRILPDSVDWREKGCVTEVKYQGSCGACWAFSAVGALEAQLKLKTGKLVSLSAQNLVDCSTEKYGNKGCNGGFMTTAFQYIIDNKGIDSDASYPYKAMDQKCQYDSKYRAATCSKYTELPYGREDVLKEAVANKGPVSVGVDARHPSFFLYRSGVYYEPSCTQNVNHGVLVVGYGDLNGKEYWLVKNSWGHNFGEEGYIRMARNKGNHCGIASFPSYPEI

## CC(=O)N1CCN(c2ccc(OCc3cc4cnc(C#N)nc4n3CCC3CCCCCC3)cc2)CC1
[1]
  pIC50: 7.30
[2]
  pIC50: < 5.70
[3]
  pIC50: < 5.70

## CC(=O)N1CCN(c2ccc(OCc3cc4cnc(C#N)nc4n3CCC3CCCCC3)cc2F)CC1
[1]
  pIC50: 8.05
[2]
  pIC50: < 6.00
[3]
  pIC50: < 6.00

## CC(=O)N1CCN(c2ccc(OCc3cc4cnc(C#N)nc4n3CCc3ccc(Cl)cc3)cc2)CC1
[1]
  pIC50: 7.77
[2]
  pIC50: < 6.00
[3]
  pIC50: < 6.00

## CC(=O)N1CCN(c2ccc(OCc3cc4cnc(C#N)nc4n3CCC3CCCCC3)c(F)c2)CC1
[1]
  pIC50: 7.74
[2]
  pIC50: 5.23
[3]
  pIC50: 5.17
[4]
  Activity: Dose-dependent effect
[5]
  clearance: 45 mL/min/kg
[6]
  half-life: 1.7 h
[7]
  bioavailability: 24%
[8]
  Cmax: 30 nM
[9]
  Vd: 5.7 L/kg
[10]
  pIC50: 7.92
[11]
  pIC50: < 5.00
[12]
  pIC50: < 5.00
[13]
  pIC50: < 5.00
[14]
  pIC50: 7.85
[15]
  Activity: > 100
[16]
  Activity: > 100
[17]
  Activity: > 100
[18]
  Activity: 63%
[19]
  Activity: Not Active
[20]
  Activity: Not Active
[21]
  Activity: Not Active
[22]
  Activity: Not Active
[23]
  Activity: Not Active
[24]
  Activity: Non-toxic
[25]
  Activity: 54%
